Assay results reported in ChEMBL document CHEMBL1138691, “Substituted furo[3,2-b]pyridines: novel bioisosteres of 5-HT 1F receptor agonists” (Bioorg Med Chem Lett, 2004).

Legend:
[1] = Ratio of the Ki value for human 5-HT1D receptor versus human 5-HT1F receptor
Summary of the method: (§1)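 Selectivity ratio: Ki at human 5-HT1A, 5-HT1B or 5-HT1D receptor divided by Ki at human 5-HT1F receptor. Each Ki from radioligand binding in cell lines expressing the relevant human receptor, derived from two or more experiments.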

[2] = biological target: T1, 5-hydroxytryptamine receptor 1F (Homo sapiens, UniProt P30939); test: Concentration required for stimulation of [35S]GTP-gamma-S, binding in mouse LM(tk-1) cells expressing the human 5-hydroxytryptamine 1F receptor; type: functional, cell-based
T1 sequence (P30939 whole entry): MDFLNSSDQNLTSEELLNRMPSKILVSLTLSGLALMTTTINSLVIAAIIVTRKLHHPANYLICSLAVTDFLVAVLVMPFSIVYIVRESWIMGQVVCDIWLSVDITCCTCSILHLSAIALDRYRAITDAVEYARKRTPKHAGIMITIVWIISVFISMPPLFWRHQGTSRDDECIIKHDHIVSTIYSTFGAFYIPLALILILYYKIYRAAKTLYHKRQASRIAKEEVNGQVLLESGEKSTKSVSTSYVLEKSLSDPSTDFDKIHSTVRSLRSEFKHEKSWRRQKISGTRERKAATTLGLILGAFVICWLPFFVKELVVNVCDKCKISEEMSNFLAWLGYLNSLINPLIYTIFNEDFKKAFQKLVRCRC
Summary of the method: (§2)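 [35S]GTP-γ-S binding stimulated in mouse LM(tk-) cells expressing human 5-HT1F receptor; means of at least two separate experiments, each run in triplicate, with SEM.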

[3] = Ratio of the Ki value for human 5-HT1A receptor versus human 5-HT1F receptor; summary of the method: as §1
[4] = biological target: T1, 5-hydroxytryptamine receptor 1F; test: In vitro binding affinity for human 5-hydroxytryptamine 1F receptor
Summary of the method: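 Radioligand binding in cell lines expressing the human 5-HT receptor; Ki reported as mean of three or more experiments with SEM.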

[5] = Ratio of the Ki value for human 5-HT1B receptor versus human 5-HT1F receptor; summary of the method: as §1
[6] = biological target: Serotonin (5-HT) receptor (Homo sapiens) (UniProt P30939+P41595+Q13639+P28222+P46098+P08908+P28221+P28223+P28335+P28566+P34969+P50406+P47898+A5X5Y0+O95264+Q70Z44+Q8WXA8); test: Maximum stimulation of [35S]GTP-gamma-S, binding expressed relative to the maximal effect of 5-hydroxytryptamine; type: functional; summary of the method: as §2

For `CN1CCC(c2coc3ccc(NC(=O)c4c(F)cccc4Cl)nc23)CC1`, the Selectivity ratio [1] was 31, the EC50 [2] was 68.7 nM and the Selectivity ratio [3] was 103. It also gave a Ki [4] of 2.9 nM, a Selectivity ratio [5] of 164 and an Emax [6] of 87%.

For `CN1CCC(c2coc3ccc(NC(=O)c4c(F)cc(F)cc4F)nc23)CC1`, the Selectivity ratio [1] was 62, the EC50 [2] was 91.7 nM and the Selectivity ratio [3] was 57. The Ki [4] was 2.3 nM, the Selectivity ratio [5] was 181 and the Emax [6] was 87%.

`Cc1oc2ccc(NC(=O)c3ccc(F)cc3)nc2c1CCN(C)C` showed a Selectivity ratio [1] of 19, a Selectivity ratio [3] of 65 and a Ki [4] of 13.5 nM. It also gave a Selectivity ratio [5] of 42.

Compound `CN1CCC(c2c[nH]c3ccc(NC(=O)c4ccc(F)cc4)nc23)CC1` has a Selectivity ratio [1] of 960, a Selectivity ratio [3] of 7.3 and a Selectivity ratio [5] of 160.

With `CN1CCC(c2coc3ccc(NC(=O)c4ccc(F)cc4)nc23)CC1` the Selectivity ratio [1] was > 1000, the EC50 [2] was 66 nM and the Selectivity ratio [3] was 134. The Ki [4] was 3.1 nM, the Selectivity ratio [5] was > 1000 and the Emax [6] was 88%.

Work on `CN1CCC(c2c[nH]c3ccc(NC(=O)c4ccc(F)cc4)cc23)CC1` yielded a Selectivity ratio [1] of 86, a Selectivity ratio [3] of 7 and a Ki [4] of 1.6 nM. It also gave a Selectivity ratio [5] of 85.

Compound `CN1CCC(c2coc3ccc(NC(=O)c4ccc(F)cc4Cl)nc23)CC1` has a Selectivity ratio [1] of 165, an EC50 [2] of 27.7 nM and a Selectivity ratio [3] of 47. The Ki [4] was 3 nM, the Selectivity ratio [5] was 177 and the Emax [6] was 92%.

`Cc1[nH]c2ccc(NC(=O)c3ccc(F)cc3)cc2c1CCN(C)C` showed a Selectivity ratio [1] of 200, a Selectivity ratio [3] of 32 and a Ki [4] of 8.2 nM. It also gave a Selectivity ratio [5] of 130.
